From ChEMBL document CHEMBL5058577, “EUbOPEN Chemogenomics Library 2 (Multiplex)” (2022)

Tested on: U2OS
Assay: Multiplex assay against U2OS
Format: toxicity, cell-based
Conditions: human
In short: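 Tubulin, mitochondrial-mass and membrane-permeability phenotypes are per cents of healthy-nucleus cells. Cells were gated by CellPathfinder machine learning into Hoechst high-intensity objects or normal cells, normal cells into healthy, pyknosed or fragmented nuclei, and pyknosed cells into mitotic or apoptotic. Before that, live cells stained at seeding with Hoechst33342, BioTracker Green Microtubule Cytoskeleton Dye, MitoTracker Red and Annexin V Alexa Fluor 680 were imaged on a CQ1 microscope at 37°C and 5% CO2 after compound addition.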

[1] = 12 h, 1 µM, compound concentration 1 uM, replicate 1
[2] = 12 h, 1 µM, compound concentration 1 uM, replicate 2
[3] = 12 h, 10 µM, compound concentration 10 uM, replicate 1
[4] = 12 h, 10 µM, compound concentration 10 uM, replicate 2
[5] = 24 h, 1 µM, compound concentration 1 uM, replicate 1
[6] = 24 h, 1 µM, compound concentration 1 uM, replicate 2
[7] = 24 h, 10 µM, compound concentration 10 uM, replicate 1
[8] = 24 h, 10 µM, compound concentration 10 uM, replicate 2
[9] = 48 h, 1 µM, compound concentration 1 uM, replicate 1
[10] = 48 h, 1 µM, compound concentration 1 uM, replicate 2
[11] = 48 h, 10 µM, compound concentration 10 uM, replicate 1
[12] = 48 h, 10 µM, compound concentration 10 uM, replicate 2

CN1CCN(c2ccc(Nc3c4ccccc4nc4ccccc34)cc2)CC1.Cl.Cl.O
Population Apoptotic (%) [1]: 100% | Population Fragmented Nuclei (%) [1]: 25% | Population Healthy Nuclei (%) [1]: 65% | Population Hoechst High Intensity Objects (%) [1]: 0% | Population Membrane Permeable-Phenotype (%) [1]: 19% | Population Mitochondria Different-Phenotype (%) [1]: 7% | Population Mitotic Cells (%) [1]: 0% | Population Normal (%) [1]: 99% | Population Pyknosed Nuclei (%) [1]: 8% | Population Tubulin-Different-Phenotype (%) [1]: 17% | Total Cell Count [1]: 193 | Population Apoptotic (%) [2]: 87% | Population Fragmented Nuclei (%) [2]: 23% | Population Healthy Nuclei (%) [2]: 69% | Population Membrane Permeable-Phenotype (%) [2]: 14% | Population Mitochondria Different-Phenotype (%) [2]: 13% | Population Mitotic Cells (%) [2]: 12% | Population Normal (%) [2]: 100% | Population Pyknosed Nuclei (%) [2]: 7% | Population Tubulin-Different-Phenotype (%) [2]: 13% | Total Cell Count [2]: 107 | Population Apoptotic (%) [3]: 93% | Population Fragmented Nuclei (%) [3]: 54% | Population Healthy Nuclei (%) [3]: 38% | Population Hoechst High Intensity Objects (%) [3]: 0% | Population Membrane Permeable-Phenotype (%) [3]: 65% | Population Mitochondria Different-Phenotype (%) [3]: 95% | Population Mitotic Cells (%) [3]: 6% | Population Normal (%) [3]: 99% | Population Pyknosed Nuclei (%) [3]: 7% | Population Tubulin-Different-Phenotype (%) [3]: 82% | Total Cell Count [3]: 213 | Population Apoptotic (%) [4]: 100% | Population Fragmented Nuclei (%) [4]: 62% | Population Healthy Nuclei (%) [4]: 31% | Population Hoechst High Intensity Objects (%) [4]: 2% | Population Membrane Permeable-Phenotype (%) [4]: 70% | Population Mitochondria Different-Phenotype (%) [4]: 100% | Population Mitotic Cells (%) [4]: 0% | Population Normal (%) [4]: 97% | Population Pyknosed Nuclei (%) [4]: 6% | Population Tubulin-Different-Phenotype (%) [4]: 85% | Total Cell Count [4]: 132 | Population Apoptotic (%) [5]: 92% | Population Fragmented Nuclei (%) [5]: 28% | Population Healthy Nuclei (%) [5]: 64% | Population Hoechst High Intensity Objects (%) [5]: 1% | Population Membrane Permeable-Phenotype (%) [5]: 10% | Population Mitochondria Different-Phenotype (%) [5]: 6% | Population Mitotic Cells (%) [5]: 7% | Population Normal (%) [5]: 98% | Population Pyknosed Nuclei (%) [5]: 6% | Population Tubulin-Different-Phenotype (%) [5]: 7% | Total Cell Count [5]: 200 | Population Apoptotic (%) [6]: 100% | Population Fragmented Nuclei (%) [6]: 29% | Population Healthy Nuclei (%) [6]: 60% | Population Hoechst High Intensity Objects (%) [6]: 4% | Population Membrane Permeable-Phenotype (%) [6]: 5% | Population Mitochondria Different-Phenotype (%) [6]: 12% | Population Mitotic Cells (%) [6]: 0% | Population Normal (%) [6]: 95% | Population Pyknosed Nuclei (%) [6]: 10% | Population Tubulin-Different-Phenotype (%) [6]: 6% | Total Cell Count [6]: 124 | Population Apoptotic (%) [7]: 100% | Population Fragmented Nuclei (%) [7]: 46% | Population Healthy Nuclei (%) [7]: 42% | Population Hoechst High Intensity Objects (%) [7]: 4% | Population Membrane Permeable-Phenotype (%) [7]: 85% | Population Mitochondria Different-Phenotype (%) [7]: 96% | Population Mitotic Cells (%) [7]: 0% | Population Normal (%) [7]: 95% | Population Pyknosed Nuclei (%) [7]: 11% | Population Tubulin-Different-Phenotype (%) [7]: 90% | Total Cell Count [7]: 205 | Population Apoptotic (%) [8]: 90% | Population Fragmented Nuclei (%) [8]: 69% | Population Healthy Nuclei (%) [8]: 23% | Population Hoechst High Intensity Objects (%) [8]: 10% | Population Membrane Permeable-Phenotype (%) [8]: 96% | Population Mitochondria Different-Phenotype (%) [8]: 100% | Population Mitotic Cells (%) [8]: 10% | Population Normal (%) [8]: 89% | Population Pyknosed Nuclei (%) [8]: 7% | Population Tubulin-Different-Phenotype (%) [8]: 100% | Total Cell Count [8]: 148 | Population Apoptotic (%) [9]: 87% | Population Fragmented Nuclei (%) [9]: 36% | Population Healthy Nuclei (%) [9]: 52% | Population Hoechst High Intensity Objects (%) [9]: 4% | Population Membrane Permeable-Phenotype (%) [9]: 6% | Population Mitochondria Different-Phenotype (%) [9]: 4% | Population Mitotic Cells (%) [9]: 12% | Population Normal (%) [9]: 95% | Population Pyknosed Nuclei (%) [9]: 10% | Population Tubulin-Different-Phenotype (%) [9]: 3% | Total Cell Count [9]: 231 | Population Apoptotic (%) [10]: 100% | Population Fragmented Nuclei (%) [10]: 40% | Population Healthy Nuclei (%) [10]: 47% | Population Hoechst High Intensity Objects (%) [10]: 5% | Population Membrane Permeable-Phenotype (%) [10]: 19% | Population Mitochondria Different-Phenotype (%) [10]: 7% | Population Mitotic Cells (%) [10]: 0% | Population Normal (%) [10]: 94% | Population Pyknosed Nuclei (%) [10]: 12% | Population Tubulin-Different-Phenotype (%) [10]: 9% | Total Cell Count [10]: 147 | Population Apoptotic (%) [11]: 96% | Population Fragmented Nuclei (%) [11]: 53% | Population Healthy Nuclei (%) [11]: 30% | Population Hoechst High Intensity Objects (%) [11]: 18% | Population Membrane Permeable-Phenotype (%) [11]: 91% | Population Mitochondria Different-Phenotype (%) [11]: 90% | Population Mitotic Cells (%) [11]: 3% | Population Normal (%) [11]: 81% | Population Pyknosed Nuclei (%) [11]: 15% | Population Tubulin-Different-Phenotype (%) [11]: 93% | Total Cell Count [11]: 243 | Population Apoptotic (%) [12]: 100% | Population Fragmented Nuclei (%) [12]: 76% | Population Healthy Nuclei (%) [12]: 19% | Population Hoechst High Intensity Objects (%) [12]: 15% | Population Membrane Permeable-Phenotype (%) [12]: 100% | Population Mitochondria Different-Phenotype (%) [12]: 96% | Population Mitotic Cells (%) [12]: 0% | Population Normal (%) [12]: 84% | Population Pyknosed Nuclei (%) [12]: 4% | Population Tubulin-Different-Phenotype (%) [12]: 100% | Total Cell Count [12]: 173
